The source made the active and inactive calls. No cut-off for these calls is given here.
Key:
[1] = tested on: T47D; experiment: Induction of apoptosis in human T47D cells assessed as caspase activation after 24 hrs by HTS assay; assay type: functional, cell-based
Summary of the method: (§1)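 Proprietary cell- and caspase-based HTS assay in ATCC-sourced cells; EC50 values given as mean ± SEM of three or more experiments.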

[2] = tested on: SNU-398; experiment: Induction of apoptosis in human SNU398 cells assessed as caspase activation after 24 hrs by HTS assay; assay type: functional, cell-based; settings: SNU-398, 24 h; summary of the method: as §1
[3] = tested on: HCT-116; experiment: Induction of apoptosis in human HCT116 cells assessed as caspase activation after 24 hrs by HTS assay; assay type: functional, cell-based; settings: HCT-116, 24 h; summary of the method: as §1
[4] = tested on: T47D; experiment: Growth inhibition of human T47D cells after 48 hrs; assay type: functional
Summary of the method: (§2)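 Cells (ATCC-sourced) exposed to compound for 48 h at 37 °C; CellTiter-Glo reagent added, mixed by agitation, incubated 10–15 min at room temperature, luminescence read. GI50 taken as concentration giving 50% inhibition of cell growth.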

[5] = tested on: HCT-116; experiment: Growth inhibition of human HCT116 cells after 48 hrs; assay type: functional; settings: HCT-116, 48 h; summary of the method: as §2
[6] = tested on: SNU-398; experiment: Growth inhibition of human SNU398 cells after 48 hrs; assay type: functional; settings: SNU-398, 48 h; summary of the method: as §2
[7] = tested on: MCF7; experiment: Cell cycle arrest in human MCF7 cells by accumulation at G2/M phase; assay type: functional, cell-based
[8] = Inhibition of tubulin polymerization

SMILES | EC50 [1] [nM] | EC50 [2] [nM] | EC50 [3] [nM] | GI50 [4] [nM] | GI50 [5] [nM] | GI50 [6] [nM] | Activity [7] | IC50 [8] [nM]
COc1cncc(C2C(C#N)=C(N)Oc3c2ccc2c3ccn2C)c1 (stereo not given) | 3 | 3 | 3 |  |  |  |  | 
COc1cc(C2C(C#N)=C(N)Oc3c2ccc2c3ccn2CO)cc(Br)c1OC (stereo not given) | 3 | 2 | 3 | 2 | 4 | 1 |  | 
COc1cc(C2C(C#N)=C(N)Oc3c2ccc2[nH]ccc32)cc(Br)c1OC (stereo not given) | 5 | 15 | 14 | 8 | 20 | 14 |  | 
CC[C@]1(O)C[C@@H]2CN(CCc3c([nH]c4ccccc34)[C@@](C(=O)OC)(c3cc4c(cc3OC)N(C)[C@H]3[C@@](O)(C(=O)OC)[C@H](OC(C)=O)[C@]5(CC)C=CCN6CC[C@]43[C@@H]65)C2)C1 [VINBLASTINE] | 43 | 38 | 44 | 7 |  |  |  | 
COc1cc(C2C(C#N)=C(N)Oc3c2ccc2c3ncn2C)cc(Br)c1OC (stereo not given) | 4 | 3 | 5 |  |  |  |  | 
CC[C@]1(O)C[C@H]2CN(CCc3c([nH]c4ccccc34)[C@@](C(=O)OC)(c3cc4c(cc3OC)N(C=O)[C@H]3[C@@](O)(C(=O)OC)[C@H](OC(C)=O)[C@]5(CC)C=CCN6CC[C@]43[C@@H]65)C2)C1 [VINCRISTINE] | 43 | 12 | 58 |  |  |  |  | 
COc1cc2c(c(OC)c1OC)-c1ccc(OC)c(=O)cc1[C@@H](NC(C)=O)CC2 [COLCHICINE] |  | 4 | 15 | 7 |  |  |  | 
COc1cc(C2C(C#N)=C(N)Oc3c2ccc2c3CCN2C)cc(Br)c1OC (stereo not given) | 2 | 1 | 4 | 7 | 4 | 1 |  | 
COc1cc(C2C(C#N)=C(N)Oc3c2ccc2c3ccn2C)cc(OC)c1OC (stereo not given) | 4 | 3 | 6 |  |  |  |  | 
COc1cc(C2C(C#N)=C(N)Oc3c2ccc2cc[nH]c32)cc(Br)c1OC (stereo not given) | 16 | 86 | 69 |  |  |  |  | 
CCn1ccc2c3c(ccc21)C(c1cc(Br)c(OC)c(OC)c1)C(C#N)=C(N)O3 (stereo not given) | 39 | 25 | 44 |  |  |  |  | 
COc1cc(C2C(C#N)=C(N)Oc3c2ccc2[nH]c(C)cc32)cc(Br)c1OC (stereo not given) | 30 | 27 | 54 |  |  |  |  | 
COc1cc(OC)cc(C2C(C#N)=C(N)Oc3c2ccc2c3ccn2C)c1 (stereo not given) | 5 | 3 | 6 |  |  |  |  | 
CC(=O)O[C@H]1C(=O)[C@@]2(C)[C@H]([C@H](OC(=O)c3ccccc3)[C@]3(O)C[C@H](OC(=O)[C@H](O)[C@@H](NC(=O)c4ccccc4)c4ccccc4)C(C)=C1C3(C)C)[C@]1(OC(C)=O)CO[C@@H]1C[C@@H]2O [PACLITAXEL] | 36 | 11 | 24 |  |  |  |  | 
COc1cc(C2C(C#N)=C(N)Oc3c2ccc2ccn(C)c32)cc(Br)c1OC (stereo not given) | 150 | 130 | 170 |  |  |  |  | 
Cc1cncc(C2C(C#N)=C(N)Oc3c2ccc2c3ccn2C)c1 (stereo not given) | 3 | 2 | 3 | 8 | 3 | 2 |  | 
COc1cccc(C2C(C#N)=C(N)Oc3c2ccc2c3ccn2C)c1 (stereo not given) | 6 | 5 | 7 |  |  |  |  | 
COc1cc(C2C(C#N)=C(N)Oc3c2ccc2c3ccn2C)cc(Br)c1OC (stereo not given) | 2 | 2 | 3 | 0.3 | 1.4 | 0.2 | Active | 900
COc1cc(C2C(C#N)=C(N)Oc3c2ccc2c3ccn2C)cc2c1OCO2 (stereo not given) | 17 | 12 | 15 |  |  |  |  | 

— ChEMBL document CHEMBL1140741, “Discovery of 4-aryl-4H-chromenes as a new series of apoptosis inducers using a cell- and caspase-based high throughput screening assay. 4. Structure-activity relationships of N-alkyl substituted pyrrole fused at the 7,8-positions” (J Med Chem, 2008)
